What all share (type): functional, Canis lupus familiaris
Assay [1] relates to Canis familiaris. Kind of assay: Time interval between the start of treatment and the first change in the CFR pattern of blood flow in the stenosed coronary artery at iv dose of 1000 ug/kg +100 ug/kg/min (n=4). Put shortly: (§1)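 Stenosed circumflex coronary artery in pentobarbital-anesthetized open-chest mongrel dogs (10-15 kg), drug iv in saline (mesylate/bismesylate salt), bolus followed by constant infusion. Onset measured as the time from the start of drug treatment to the first change in the cyclic flow reduction pattern of coronary blood flow. Mean ± SEM.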

Assay [2] deals with Canis familiaris. Briefly: In vivo inhibitory effect on Cyclical flow reductions (CFR) induced by intracoronary platelet aggregation in stenosed Canine coronary arteries at iv dose of 300 ug/kg +30 ug/kg/min (n=4). Put shortly:
(§2)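 Adult mongrel dogs (10-15 kg, either sex), sodium pentobarbital anesthesia (30 mg/kg iv), positive-pressure ventilation. Aortic pressure via femoral artery catheter. Drug given iv via femoral vein in saline as mesylate/bismesylate salt, bolus then constant infusion. Values mean ± SEM.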

Assay [3] concerns Canis familiaris. Kind of assay: In vivo inhibitory effect on Cyclical flow reductions (CFR) induced by intracoronary platelet aggregation in stenosed Canine coronary arteries at iv dose of 100 ug/kg +10 ug/kg/min (n=10). The essentials:
as §2

The test system of assay [4] is Canis familiaris. Briefly: Time interval between the end of treatment and restoration of the CFR pattern of blood flow to control levels at iv dose of 1000 ug/kg +100 ug/kg/min (n=4). The essentials: (§3)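 Anesthetized open-chest mongrel dogs (10-15 kg) with partially obstructed circumflex coronary artery; iv bolus plus constant infusion of drug in saline as mesylate/bismesylate salt. Duration scored as the time from the end of drug treatment until the cyclic flow reduction pattern returns to control levels. Mean ± SEM.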

Assay [5] has as its system Canis familiaris. Kind of assay: In vivo inhibitory effect on Cyclical flow reductions (CFR) induced by intracoronary platelet aggregation in stenosed Canine coronary arteries at iv dose of 1000 ug/kg +100 ug/kg/min (n=4). Put shortly:
as §2

The subject of assay [6] is Canis familiaris. Kind of assay: In vivo inhibitory effect on Cyclical flow reductions (CFR) induced by intracoronary platelet aggregation in stenosed Canine coronary arteries at iv dose of 30 ug/kg +3 ug/kg/min (n=4). Put shortly:
as §2

For assay [7], the system named is Canis familiaris. Briefly: Time interval between the end of treatment and restoration of the CFR pattern of blood flow to control levels at iv dose of 300 ug/kg +30 ug/kg/min (n=4). Put shortly: as §3
Assay [8] deals with Canis familiaris. Kind of assay: Time interval between the end of treatment and restoration of the CFR pattern of blood flow to control levels at iv dose of 100 ug/kg +10 ug/kg/min (n=10). Put shortly:
as §3

In assay [9] the test system is Canis familiaris. Briefly: Time interval between the start of treatment and the first change in the CFR pattern of blood flow in the stenosed coronary artery at iv dose of 300 ug/kg +30 ug/kg/min (n=4). The essentials: as §1
For assay [10], the system named is Canis familiaris. Briefly: Time interval between the start of treatment and the first change in the CFR pattern of blood flow in the stenosed coronary artery at iv dose of 100 ug/kg +10 ug/kg/min (n=10). The essentials:
as §1

In assay [11] the test system is Canis familiaris. Kind of assay: Time interval between the start of treatment and the first change in the CFR pattern of blood flow in the stenosed coronary artery at iv dose of 300 ug/kg +30 ug/kg/min (n=2-4). The essentials: as §1
Assay [12] relates to Canis familiaris. Briefly: In vivo inhibitory effect on Cyclical flow reductions (CFR) induced by intracoronary platelet aggregation in stenosed Canine coronary arteries at iv dose of 300 ug/kg +30 ug/kg/min (n=2-4). The essentials:
as §2

Assay [13] has as its system Canis familiaris. Briefly: Time interval between the start of treatment and the first change in the CFR pattern of blood flow in the stenosed coronary artery at iv dose of 300 ug/kg +30 ug/kg/min (n=3). Put shortly: as §1
Assay [14] relates to Canis familiaris. Briefly: Time interval between the start of treatment and the first change in the CFR pattern of blood flow in the stenosed coronary artery at iv dose of 100 ug/kg +10 ug/kg/min (n=3). Put shortly:
as §1

The subject of assay [15] is Canis familiaris. Kind of assay: In vivo inhibitory effect on Cyclical flow reductions (CFR) induced by intracoronary platelet aggregation in stenosed Canine coronary arteries at iv dose of 300 ug/kg +30 ug/kg/min (n=3). Put shortly: as §2
Assay [16] has as its system Canis familiaris. Kind of assay: Time interval between the end of treatment and restoration of the CFR pattern of blood flow to control levels at iv dose of 100 ug/kg +10 ug/kg/min (n=3). Put shortly:
as §3

The subject of assay [17] is Canis familiaris. Briefly: In vivo inhibitory effect on Cyclical flow reductions (CFR) induced by intracoronary platelet aggregation in stenosed Canine coronary arteries at iv dose of 100 ug/kg +10 ug/kg/min (n=3). The essentials:
as §2

Data on 3 compounds can be found in ChEMBL document CHEMBL1126735, “Synthesis and biological evaluation of antiplatelet 2-aminochromones” (J Med Chem, 1993).

SMILES strings stand for the structures.

With `Cc1c(OCCN2CCN(C)CC2)ccc2c(=O)cc(N3CCOCC3)oc12`, the figures for the Time to onset in assay [1], in [9] and in assay [10] were 1 min, 1 min and 5 min, respectively. For the same compound, the Rating in assay [2] amounted to 3; in assay [3], 1.9; in [5], 3; in assay [6], 0. In addition, the values for the Time to offset in [4], in assay [7] and in assay [8] were 73 min, 60 min and 25 min, respectively.
Take `Cc1c(OCCN2CCCCC2)ccc2c(=O)cc(N3CCOCC3)oc12`: the Time to onset in assay [1] is 7 min; in [11], 2 min. The Time to offset was found to be 23 min in assay [4] and 67 min in assay [7]. The results for the Rating in [5] and in assay [12] were 2.5 and 1.3, respectively.
Regarding `Cc1c(OCCN2CCSCC2)ccc2c(=O)cc(N3CCOCC3)oc12`, the Time to onset in [13] turned out to be 9 min; in assay [14], 17 min. The Time to offset in assay [7] worked out at 12 min; in [16] it was 5.3 min. In addition, the values for the Rating in assay [15] and in [17] were 2.3 and 2, respectively.
